Source: ChEMBL document CHEMBL2439950, “Arylamino methylene bisphosphonate derivatives as bone seeking matrix metalloproteinase inhibitors” (Bioorg Med Chem, 2013)
pIC50: −log10 of the molar value.

Columns and labels:
[1] = Cytotoxicity against human HepG2 cells assessed as cell viability at 100 uM after 48 hrs by MTT assay; assay type: cell-based; settings: read-out: Activity
In short: (§1)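 J774 A.1 cells were grown in DMEM and HepG2 in MEM, each with 10% FBS, penicillin, streptomycin and 2 mM L-glutamine, at 37 °C in 5% CO2. Seeded at 1-5·10^4 cells/well with half-log diluted compounds, 1% DMSO final, for 48 h. MTT was added to 0.5 mg/mL final for 3-4 h, solubilized in 50% DMSO/50% EtOH, and read at 570 nm. Background came from Triton X-100 lysed wells, and viability was taken relative to untreated controls.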

Hydroxyapatite = experiment: Binding affinity to bone mineral hydroxyapatite assessed as adsorbed level at 100 uM after 2 hrs by UV-spectrophotometric analysis
In short: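 Duplicate 5 ml aliquots of 100 μM bisphosphonic acid in 50 mM Tris-HCl pH 7.5, stirred with 4 mg hydroxyapatite at 37 °C for 2 h. After centrifugation (10 min, 8000 rpm) and 0.22 μm filtration, supernatant absorbance was quantified against calibration lines.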

[2] = target: 72 kDa type IV collagenase (Homo sapiens, UniProt P08253); experiment: Inhibition of APMA-activated recombinant human MMP2 using Mca-Pro-Leu-Gly-Leu-Dpa-Ala-Arg-NH2 as substrate incubated for 30 mins prior to substrate addition measured after 2 to 4 hrs by fluorometric assay
Chain of 72 kDa type IV collagenase (P08253 whole entry): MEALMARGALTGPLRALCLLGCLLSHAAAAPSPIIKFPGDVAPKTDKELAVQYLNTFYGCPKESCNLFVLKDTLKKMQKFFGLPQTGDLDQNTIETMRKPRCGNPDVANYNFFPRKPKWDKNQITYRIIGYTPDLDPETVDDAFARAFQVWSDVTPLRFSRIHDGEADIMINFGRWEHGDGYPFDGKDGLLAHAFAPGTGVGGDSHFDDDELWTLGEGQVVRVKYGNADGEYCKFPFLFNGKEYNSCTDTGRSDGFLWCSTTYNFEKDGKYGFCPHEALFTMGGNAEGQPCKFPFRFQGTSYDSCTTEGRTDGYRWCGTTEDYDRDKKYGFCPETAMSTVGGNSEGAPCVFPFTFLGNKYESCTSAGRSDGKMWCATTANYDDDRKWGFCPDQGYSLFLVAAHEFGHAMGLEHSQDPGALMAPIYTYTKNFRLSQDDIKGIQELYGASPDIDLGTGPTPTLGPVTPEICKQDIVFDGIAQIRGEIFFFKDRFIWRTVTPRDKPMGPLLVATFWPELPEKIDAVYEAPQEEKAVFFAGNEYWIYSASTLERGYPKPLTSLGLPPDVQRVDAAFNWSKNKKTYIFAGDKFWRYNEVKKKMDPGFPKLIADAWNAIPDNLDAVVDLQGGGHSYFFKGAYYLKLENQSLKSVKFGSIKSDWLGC
In short: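 Human pro-MMP-2 was activated with 2 mM APMA for 1 h at 37 °C. Enzyme and inhibitor (six concentrations, 0.1 nM–100 μM) were preincubated 30 min at 25 °C in Tris-HCl pH 7.5 buffer with NaCl, CaCl2, ZnCl2, Brij-35 and 1% DMSO. Substrate was added to 2.5 μM final, run 2–4 h at 37 °C, and stopped with 3% acetic acid. Fluorescence read at ex 340/em 405 nm, in triplicate; IC50 from percent inhibition versus no-inhibitor controls.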

[3] = target: Matrix metalloproteinase-9 (Homo sapiens, UniProt P14780); experiment: Inhibition of MMP9 catalytic domain (unknown origin) using Mca-Pro-Leu-Gly-Leu-Dpa-Ala-Arg-NH2 as substrate incubated for 30 mins prior to substrate addition measured after 2 to 4 hrs by fluorometric assay
Chain of Matrix metalloproteinase-9 (P14780 whole entry, the tested form may be a part): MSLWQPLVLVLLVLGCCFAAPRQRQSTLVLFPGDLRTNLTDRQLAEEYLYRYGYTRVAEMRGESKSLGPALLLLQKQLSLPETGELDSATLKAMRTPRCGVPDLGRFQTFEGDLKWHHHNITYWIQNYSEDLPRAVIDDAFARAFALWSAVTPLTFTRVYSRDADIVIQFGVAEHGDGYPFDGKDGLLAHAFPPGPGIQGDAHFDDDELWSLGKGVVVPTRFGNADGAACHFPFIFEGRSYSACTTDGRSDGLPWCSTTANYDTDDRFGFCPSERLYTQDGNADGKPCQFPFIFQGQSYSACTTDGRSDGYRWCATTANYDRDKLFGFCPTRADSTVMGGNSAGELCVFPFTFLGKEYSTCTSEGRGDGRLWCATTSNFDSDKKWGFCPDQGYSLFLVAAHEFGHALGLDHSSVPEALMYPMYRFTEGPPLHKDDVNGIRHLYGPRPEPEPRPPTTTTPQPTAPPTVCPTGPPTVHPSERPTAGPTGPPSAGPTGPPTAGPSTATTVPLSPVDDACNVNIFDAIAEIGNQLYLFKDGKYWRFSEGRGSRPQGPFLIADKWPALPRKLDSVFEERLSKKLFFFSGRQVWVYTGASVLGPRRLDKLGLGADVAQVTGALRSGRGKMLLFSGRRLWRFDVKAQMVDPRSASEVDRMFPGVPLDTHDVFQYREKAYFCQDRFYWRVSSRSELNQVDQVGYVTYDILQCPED
In short: (§2)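 Catalytic domains of MMP-8, MMP-9 or MMP-14 were preincubated 30 min at 25 °C with inhibitor (six concentrations, 0.1 nM–100 μM) in 50 mM Tris-HCl pH 7.5, 200 mM NaCl, 1 mM CaCl2, 1 μM ZnCl2, 0.05% Brij-35, 1% DMSO. Substrate was added to 2.5 μM final for 2–4 h at 37 °C, then acetic acid stop. Fluorescence read at 340/405 nm, in triplicate; IC50 fitted from percent inhibition.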

[4] = target: Matrix metalloproteinase-14 (Homo sapiens, UniProt P50281); experiment: Inhibition of MMP14 catalytic domain (unknown origin) using Mca-Pro-Leu-Gly-Leu-Dpa-Ala-Arg-NH2 as substrate incubated for 30 mins prior to substrate addition measured after 2 to 4 hrs by fluorometric assay; in short: as §2
[5] = Cytotoxicity against mouse J774A1 cells assessed as cell viability at 100 uM after 48 hrs by MTT assay; assay type: functional; settings: J774.A1, 48 h, read-out: Activity; in short: as §1
Neutrophil collagenase = Neutrophil collagenase (Homo sapiens, UniProt P22894); experiment: Inhibition of MMP8 catalytic domain (unknown origin) using Mca-Pro-Leu-Gly-Leu-Dpa-Ala-Arg-NH2 as substrate incubated for 30 mins prior to substrate addition measured after 2 to 4 hrs by fluorometric assay; in short: as §2
Chain of Neutrophil collagenase (P22894 whole entry, the tested form may be a part): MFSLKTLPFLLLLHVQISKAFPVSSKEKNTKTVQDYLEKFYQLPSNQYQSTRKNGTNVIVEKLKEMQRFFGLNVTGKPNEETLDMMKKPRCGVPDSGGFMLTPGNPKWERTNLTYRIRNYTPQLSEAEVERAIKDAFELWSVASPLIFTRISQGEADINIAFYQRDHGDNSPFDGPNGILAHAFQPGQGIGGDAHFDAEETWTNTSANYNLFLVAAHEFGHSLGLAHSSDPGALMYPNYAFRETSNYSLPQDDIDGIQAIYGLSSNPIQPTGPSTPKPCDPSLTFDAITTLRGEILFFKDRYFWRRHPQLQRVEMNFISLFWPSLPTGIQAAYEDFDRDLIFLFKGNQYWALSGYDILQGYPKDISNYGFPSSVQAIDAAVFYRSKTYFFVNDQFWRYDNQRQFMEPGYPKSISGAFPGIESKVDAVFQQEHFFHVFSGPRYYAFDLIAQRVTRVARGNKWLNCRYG

Compound	viability at 48 h, 100 µM [1]	Activity (Hydroxyapatite)	pIC50 [2]	pIC50 [3]	pIC50 [4]	viability at 100 µM [5]	pIC50 (Neutrophil collagenase)
O=P(O)(O)C(Nc1cccc(Br)c1)P(=O)(O)O	67%	70.1%	4.43	< 4.00	< 4.00	72%	< 4.00
O=P(O)(O)C(Nc1ccc(Cl)cc1)P(=O)(O)O [(4-CHLOROPHENYLAMINO)METHYLENEDIPHOSPHONIC ACID]	97%	64.2%	< 4.00	< 4.00	< 4.00	86%	< 4.00
O=P(O)(O)C(Nc1ccc(F)cc1)P(=O)(O)O	94%	61.2%	4.55	< 4.00	< 4.00	80.4%	< 4.00
O=P(O)(O)C(Nc1cccc(F)c1)P(=O)(O)O	70%	63.6%	4.38	< 4.00	< 4.00	84%	< 4.00
O=P(O)(O)C(Sc1ccc(Cl)cc1)P(=O)(O)O [TILUDRONIC ACID]	61%	51.5%	5.14	< 4.00	4.52	14%	4.49
O=P(O)(O)C(Nc1ccc(Oc2ccc(Br)cc2)cc1)P(=O)(O)O	90%	60.7%	5.55	4.06	4.31	15.3%	4.37
O=[N+]([O-])c1cccc(NC(P(=O)(O)O)P(=O)(O)O)c1 [(3-NITROPHENYLAMINO)METHYLENEDIPHOSPHONIC ACID]	83%	57.8%	4.81	< 4.00	< 4.00	54%	< 4.00
N#Cc1ccc(NC(P(=O)(O)O)P(=O)(O)O)cc1	77%	76%	4.44	< 4.00	< 4.00	86%	< 4.00
O=[N+]([O-])c1cc(NC(P(=O)(O)O)P(=O)(O)O)ccc1F	69%	66.2%	4.60	< 4.00	< 4.00	69%	< 4.00
O=P(O)(O)C(Nc1ccc(Cl)cc1Cl)P(=O)(O)O [2,4-DICHLOROPHENYLAMINOMETHYLENEBISPHOSPHONIC ACID]	73%	56.8%	< 4.00	< 4.00	< 4.00	59%	< 4.00
O=P(O)(O)C(Nc1ccc(Oc2ccc(Cl)cc2)cc1)P(=O)(O)O	87%	52.1%	5.68	4.26	4.12	73%	4.40
O=P(O)(O)C(Nc1cccc(-c2ccccc2)c1)P(=O)(O)O	102%	66.4%	< 4.00	< 4.00	4.40	49%	4.28
